Measurements from ChEMBL document CHEMBL4330068, “Design, synthesis and evaluation of pentacycloundecane and hexacycloundecane propargylamine derivatives as multifunctional neuroprotective agents” (Eur J Med Chem, 2019).
pIC50: −log10 of the molar value. One block for each compound: values may come before it. The source made the active and inactive calls. The rule behind the calls is not given here.

Legend:
[1] = target: Glutamate [NMDA] receptor (Homo sapiens) (UniProt Q05586+Q12879+Q13224+O15399+O60391+Q14957+Q8TCU5); assay: Antagonist activity at NMDA receptor in human SH-SY5Y cells assessed as reduction in NMDA/glycine-stimulated calcium influx at 10 uM preincubated for 30 mins in presence of Mag-Fura-2/AM dye followed by NMDA/glycine stimulation and measured over 35 secs by fluorescence assay (reference value: 100%); type: cell-based
Summary of the method: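 SH-SY5Y cells loaded with ratiometric Ca indicator Mag-Fura-2/AM, incubated with compound at 10 µM for 30 min at 37 °C, then stimulated with concentrated NMDA/glycine solution; fluorescence change from cytosolic Ca rise read on plate reader. % NMDAr inhibition calculated relative to MK-801 (10 µM); DMSO vehicle. Mean of at least 9 independent experiments.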

[2] = Cytotoxicity against human SH-SY5Y cells assessed as cell viability at 10 uM after 48 hrs by MTT assay (reference value: 100%); type: cell-based; conditions: read-out: Activity
Summary of the method: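 SH-SY5Y cells exposed to compound at 10, 50 or 100 µM for 48 h; viability by MTT, read spectrophotometrically. DMSO vehicle-treated cells set as 100% viability. Mean ± SEM, n = 3 with four fields per repeat; ANOVA.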

[3] = target: T1, Amine oxidase [flavin-containing] B (Homo sapiens, UniProt P27338); assay: Inhibition of recombinant human MAO-B using kynuramine as substrate after 20 mins by fluorescence assay
T1 sequence (P27338 whole entry): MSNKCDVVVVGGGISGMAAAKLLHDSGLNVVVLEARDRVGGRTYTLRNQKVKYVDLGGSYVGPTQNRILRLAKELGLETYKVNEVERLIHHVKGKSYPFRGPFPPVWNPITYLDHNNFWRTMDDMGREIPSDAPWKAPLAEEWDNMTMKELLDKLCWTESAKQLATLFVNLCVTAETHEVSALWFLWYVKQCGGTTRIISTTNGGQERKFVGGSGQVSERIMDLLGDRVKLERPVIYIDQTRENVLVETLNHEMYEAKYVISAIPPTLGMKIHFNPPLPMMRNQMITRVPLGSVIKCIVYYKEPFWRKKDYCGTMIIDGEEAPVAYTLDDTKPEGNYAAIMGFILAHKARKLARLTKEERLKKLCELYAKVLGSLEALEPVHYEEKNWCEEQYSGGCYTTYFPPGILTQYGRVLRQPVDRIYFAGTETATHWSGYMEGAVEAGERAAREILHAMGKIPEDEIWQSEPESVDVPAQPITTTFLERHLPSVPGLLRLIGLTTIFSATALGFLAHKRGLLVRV

[4] = target: T2, Amine oxidase [flavin-containing] A (Homo sapiens, UniProt P21397); assay: Inhibition of recombinant human MAO-A using kynuramine as substrate after 20 mins by fluorescence assay
T2 sequence (P21397 whole entry): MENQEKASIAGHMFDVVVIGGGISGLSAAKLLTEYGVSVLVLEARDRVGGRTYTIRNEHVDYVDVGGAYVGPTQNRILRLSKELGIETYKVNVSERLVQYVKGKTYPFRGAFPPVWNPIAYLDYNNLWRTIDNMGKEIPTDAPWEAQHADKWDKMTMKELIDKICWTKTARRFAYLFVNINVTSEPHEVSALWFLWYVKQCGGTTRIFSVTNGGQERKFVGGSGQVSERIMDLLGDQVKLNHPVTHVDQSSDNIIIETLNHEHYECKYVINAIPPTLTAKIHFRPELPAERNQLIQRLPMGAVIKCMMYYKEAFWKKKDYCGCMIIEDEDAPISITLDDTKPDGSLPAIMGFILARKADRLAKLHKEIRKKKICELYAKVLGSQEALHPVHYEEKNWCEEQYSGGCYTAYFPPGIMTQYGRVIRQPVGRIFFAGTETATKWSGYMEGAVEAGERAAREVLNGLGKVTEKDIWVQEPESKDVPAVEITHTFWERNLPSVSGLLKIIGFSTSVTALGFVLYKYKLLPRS

[5] = test system: SH-SY5Y; assay: Neuroprotective activity in human SH-SY5Y cells assessed as reduction in MPP+ induced cytotoxicity at 5 to 10 uM preincubated for 2 hrs followed by MPP+ addition measured after 48 hrs by MTT assay; type: functional, cell-based
[6] = target: T2, Amine oxidase [flavin-containing] A; assay: Irreversible inhibition of recombinant human MAO-A at 2 times IC50 preincubated up to 60 mins followed by kynuramine substrate addition and measured after 20 mins by fluorescence assay
Summary of the method: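 Recombinant human MAO-A is preincubated with inhibitor for 0, 15, 30 or 60 min, then the kynuramine reaction is started. Residual oxidation rate is read as 4-hydroxyquinoline fluorescence (RFU). Results are the mean of three independent experiments.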

[7] = test system: SH-SY5Y; assay: Neuroprotective activity in human SH-SY5Y cells assessed as reduction in MPP+ induced cytotoxicity by measuring cell viability at 1 uM preincubated for 2 hrs followed by MPP+ addition and measured after 48 hrs by MTT assay (reference value: 45%); type: functional
[8] = target: T1, Amine oxidase [flavin-containing] B; assay: Reversible inhibition of recombinant human MAO-B at 2 times IC50 preincubated up to 60 mins followed by kynuramine substrate addition and measured after 20 mins by fluorescence assay
[9] = target: Voltage-gated L-type calcium channel (Homo sapiens, UniProt Q13936+Q13698+Q01668+O60840); assay: Inhibition of voltage-dependent L-type calcium channel in human SH-SY5Y cells assessed as reduction in KCl-stimulated calcium influx at 100 uM preincubated for 30 mins in presence of Mag-Fura-2/AM dye followed by KCl stimulation and measured over 35 secs by fluorescence assay; type: cell-based; conditions: 35 s
[10] = target: T1, Amine oxidase [flavin-containing] B; assay: Inhibition of recombinant human MAO-B using kynuramine as substrate after 20 mins by fluorescence assay relative to control
Summary of the method: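 Recombinant human MAO-B oxidises kynuramine. The product, 4-hydroxyquinoline, is read by fluorescence in the supernatant (excitation 310 nm, emission 400 nm).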

SMILES: C#CCNCc1ccc(C/N=C2/C3C4CC5C6C4C2C6C2(OCCO2)C53)cc1 (stereo unspecified)
inhibition [1]: 88.3%

SMILES: COCCOC(=O)C1=C(C)NC(C)=C(C(=O)OC(C)C)C1c1cccc([N+](=O)[O-])c1 (stereo unspecified)
inhibition [1]: inactive

SMILES: C#CCNCc1ccc(CN2C3C4C5CC6C7C5C3C7C2(O)C64)cc1 (stereo unspecified)
viability at 48 h, 10 µM [2]: 98% | pIC50 [3]: 5.42 | pIC50 [4]: 4.25 | Activity [5]: Active | inhibition (INH) [6]: Active | Activity [7]: 43% | inhibition (INH) [8]: Active | inhibition [1]: 0.6%

SMILES: c1ccc(CNC23OC4C5C6CC(C7C6C4C72)C53)cc1 (stereo unspecified)
viability at 48 h, 10 µM [2]: 86% | pIC50 [3]: < 4.00 | pIC50 [4]: < 4.00 | Activity [5]: Active | Activity [7]: 66% | inhibition [1]: 32.5%

SMILES: NCc1ccc(CN2C3C4C5CC6C7C5C3C7C2(O)C64)cc1 (stereo unspecified)
viability at 48 h, 10 µM [2]: 107% | pIC50 [3]: < 4.00 | pIC50 [4]: < 4.00 | Activity [5]: Active | Activity [7]: 46% | inhibition [1]: 59%

SMILES: C#CCN1C2C3C4CC5C6C4C2C6C1(O)C53 (stereo unspecified)
inhibition (INH) [9]: Not Active | inhibition (INH) [10]: 6% | inhibition [1]: 4%

SMILES: Nc1ccc(CN2C3C4C5CC6C7C5C3C7C2(O)C64)cc1 (stereo unspecified)
viability at 48 h, 10 µM [2]: 101% | pIC50 [3]: < 4.00 | pIC50 [4]: < 4.00 | Activity [5]: Active | Activity [7]: 31% | inhibition [1]: 11.9%

SMILES: ClCc1ccc(CNC23OC4C5C6CC(C7C6C4C72)C53)cc1 (stereo unspecified)
inhibition [1]: 26.1%

SMILES: c1cc(C/N=C2\C3C4CC5C6C4C2C6C2(OCCO2)C53)ccc1C/N=C1/C2C3CC4C5C3C1C5C1(OCCO1)C42 (stereo unspecified)
inhibition [1]: 70.5%

SMILES: C#CCNC12OC3C4C5CC(C6C5C3C61)C42 (stereo unspecified)
inhibition (INH) [9]: Not Active | inhibition [1]: inactive

Other lines, results leading:

inhibition [1]: inactive
SMILES: Nc1ccc(CNC23OC4C5C6CC(C7C6C4C72)C53)cc1 (stereo unspecified)

inhibition [1]: 63.9%
SMILES: C#CCNCc1ccc(CNC2C3C4CC5C6C4C2C6C2(OCCO2)C53)cc1 (stereo unspecified)

inhibition [1]: 63.1%
SMILES: Nc1ccc(C/N=C2/C3C4CC5C6C4C2C6C2(OCCO2)C53)cc1 (stereo unspecified)

inhibition [1]: 49.5%
SMILES: NCc1ccc(C/N=C2/C3C4CC5C6C4C2C6C2(OCCO2)C53)cc1 (stereo unspecified)

inhibition [1]: 31.4%
SMILES: C#CCNCc1ccc(CNC23OC4C5C6CC(C7C6C4C72)C53)cc1 (stereo unspecified)

inhibition [1]: inactive
SMILES: NCc1ccc(CNC2C3C4CC5C6C4C2C6C2(OCCO2)C53)cc1 (stereo unspecified)
